The target in data set [1] is T1, Probable G-protein coupled receptor 142 (Homo sapiens, UniProt Q7Z601).
T1 sequence (Q7Z601 whole entry): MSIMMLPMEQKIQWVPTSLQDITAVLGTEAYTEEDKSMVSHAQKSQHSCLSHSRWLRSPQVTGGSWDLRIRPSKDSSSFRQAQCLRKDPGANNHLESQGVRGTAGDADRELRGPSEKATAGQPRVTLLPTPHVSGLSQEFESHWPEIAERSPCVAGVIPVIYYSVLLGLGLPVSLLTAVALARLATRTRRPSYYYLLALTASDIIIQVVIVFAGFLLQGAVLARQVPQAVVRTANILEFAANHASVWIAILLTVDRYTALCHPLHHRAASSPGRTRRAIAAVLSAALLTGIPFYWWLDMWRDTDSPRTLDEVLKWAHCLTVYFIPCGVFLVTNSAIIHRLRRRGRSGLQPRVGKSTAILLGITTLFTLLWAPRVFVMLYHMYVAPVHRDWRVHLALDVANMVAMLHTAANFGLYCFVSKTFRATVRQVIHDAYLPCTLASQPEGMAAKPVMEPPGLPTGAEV
In words: Agonist activity at human GPR142 expressed in HEK293 cells assessed as inositol phosphate accumulation using [3H]-inositol after 1 hr by scintillation counting. The data set is classed as functional, cell-based. The method in brief: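 HEK293 cells plated at 25,000/well, next day (80–90% confluent) transfected with 100 ng receptor plasmid per well by Lipofectamine; after 6 h switched to inositol-free DMEM/10% dialyzed FCS with 1 µCi/mL [3H]-inositol overnight. Washed in HBSS, then compound dilutions (DMSO) in HBSS/0.01% BSA plus 10 mM LiCl, 37 °C, 1 h. Lysed in ice-cold 20 mM formic acid, 4 °C 5 h, then yttrium silicate SPA beads, scintillation counting. Emax as % of maximal response to 10 mM tryptophan.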

Data set [2] has as its target T2, Probable G-protein coupled receptor 142 (Homo sapiens) (UniProt Q7Z601).
T2 sequence (whole entry): T1 sequence (Q7Z601 whole entry)
The data set can be described thus: Agonist activity at human GPR142 expressed in HEK293 cells assessed as inositol phosphate accumulation using [3H]-inositol after 1 hr by scintillation counting relative to tryptophan. The class given is functional, cell-based. The essentials:
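HEK293 cells on poly-D-lysine were transfected next day with 100 ng receptor plasmid/well, then labelled overnight with 1 µCi/mL [3H]-inositol in inositol-free DMEM/10% dialyzed FCS. Cells got graded compound in HBSS/0.01% BSA with 10 mM LiCl for 1 h at 37 °C. They were lysed in ice-cold 20 mM formic acid and counted with yttrium silicate SPA beads. EC50 given; Emax as % of maximal tryptophan response at 10 mM.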

Data set [3] has as its target CYP3A4 (Homo sapiens, UniProt P08684). In words: Inhibition of CYP3A4 at 3 uM. The class given is ADME.
Data set [4] concerns the target T1, Probable G-protein coupled receptor 142. In words: Agonist activity at human GPR142 expressed in HEK293 cells assessed as inositol phosphate accumulation using [3H]-inositol after 1 hr by scintillation counting in presence of human serum. The class given is functional, cell-based. The essentials:
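Same transfected HEK293 [3H]-inositol IP accumulation protocol as buffer assay, but compound incubation (10 mM LiCl, 37 °C, 1 h) run in 100% human serum instead of HBSS/0.01% BSA. Formic acid lysis, SPA bead scintillation read-out. Emax expressed as % of maximal 10 mM tryptophan response.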

For data set [5], the target named is CYP2D6 (Homo sapiens, UniProt P10635). In words: Inhibition of CYP2D6 at 3 uM. The class given is ADME.
Data set [6] deals with T2, Probable G-protein coupled receptor 142 (Homo sapiens). In words: Agonist activity at human GPR142 expressed in HEK293 cells assessed as inositol phosphate accumulation using [3H]-inositol after 1 hr by scintillation counting in presence of human serum relative to tryptophan. The class given is functional, cell-based. The method in brief:
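Transiently transfected HEK293 cells were labelled overnight with 1 µCi/mL tritiated inositol, then given graded compound in 100% human serum (in place of HBSS/0.01% BSA) with 10 mM LiCl for 1 h at 37 °C. Lysis was in ice-cold 20 mM formic acid, with SPA-bead scintillation read-out. EC50 given; Emax as % of maximal tryptophan response.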

Data set [7] is described as follows: Induction of insulin secretion in mouse pancreatic islets in presence of 16.7 mM of glucose relative to control. The data set is classed as functional. The settings on record: Pancreatic islet. The method in brief: (§1)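 Isolated mouse islets stimulated in 16.7 mM glucose with 0.625% HSA and 1% DMSO; insulin secretion measured, Emax reported as percentage.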

The nature of data set [8]: Induction of insulin secretion in mouse pancreatic islets in presence of 16.7 mM of glucose. The settings on record: Pancreatic islet. The data set is classed as functional. The essentials: as §1
For data set [9], the target named is T3, Probable G-protein coupled receptor 142 (Mus musculus, UniProt Q7TQN9).
T3 sequence (Q7TQN9 whole entry): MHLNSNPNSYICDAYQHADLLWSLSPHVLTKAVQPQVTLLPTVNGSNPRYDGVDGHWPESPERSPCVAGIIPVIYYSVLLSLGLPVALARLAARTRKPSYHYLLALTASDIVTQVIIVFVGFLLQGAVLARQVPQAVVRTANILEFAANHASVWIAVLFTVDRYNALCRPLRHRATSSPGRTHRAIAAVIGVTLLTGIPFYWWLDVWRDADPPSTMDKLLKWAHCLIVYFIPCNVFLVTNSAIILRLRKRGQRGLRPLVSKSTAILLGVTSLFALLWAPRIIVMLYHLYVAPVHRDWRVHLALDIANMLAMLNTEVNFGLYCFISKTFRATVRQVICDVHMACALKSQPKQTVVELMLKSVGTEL
In words: Agonist activity at mouse GPR142 assessed as inositol phosphate accumulation. The class given is functional.

Chain of CYP2D6 (P10635 whole entry): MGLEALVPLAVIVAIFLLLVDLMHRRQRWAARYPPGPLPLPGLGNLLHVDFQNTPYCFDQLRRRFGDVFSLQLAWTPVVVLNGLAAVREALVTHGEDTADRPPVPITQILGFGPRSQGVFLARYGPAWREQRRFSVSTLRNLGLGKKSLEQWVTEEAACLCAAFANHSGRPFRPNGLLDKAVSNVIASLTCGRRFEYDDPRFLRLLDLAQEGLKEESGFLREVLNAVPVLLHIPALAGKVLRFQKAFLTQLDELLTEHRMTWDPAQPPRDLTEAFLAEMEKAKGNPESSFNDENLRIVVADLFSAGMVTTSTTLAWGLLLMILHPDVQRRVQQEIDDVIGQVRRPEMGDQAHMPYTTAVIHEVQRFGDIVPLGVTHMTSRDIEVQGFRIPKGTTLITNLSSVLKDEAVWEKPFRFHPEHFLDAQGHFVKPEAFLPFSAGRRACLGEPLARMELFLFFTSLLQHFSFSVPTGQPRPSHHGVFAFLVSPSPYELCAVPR
Chain of CYP3A4 (P08684 whole entry): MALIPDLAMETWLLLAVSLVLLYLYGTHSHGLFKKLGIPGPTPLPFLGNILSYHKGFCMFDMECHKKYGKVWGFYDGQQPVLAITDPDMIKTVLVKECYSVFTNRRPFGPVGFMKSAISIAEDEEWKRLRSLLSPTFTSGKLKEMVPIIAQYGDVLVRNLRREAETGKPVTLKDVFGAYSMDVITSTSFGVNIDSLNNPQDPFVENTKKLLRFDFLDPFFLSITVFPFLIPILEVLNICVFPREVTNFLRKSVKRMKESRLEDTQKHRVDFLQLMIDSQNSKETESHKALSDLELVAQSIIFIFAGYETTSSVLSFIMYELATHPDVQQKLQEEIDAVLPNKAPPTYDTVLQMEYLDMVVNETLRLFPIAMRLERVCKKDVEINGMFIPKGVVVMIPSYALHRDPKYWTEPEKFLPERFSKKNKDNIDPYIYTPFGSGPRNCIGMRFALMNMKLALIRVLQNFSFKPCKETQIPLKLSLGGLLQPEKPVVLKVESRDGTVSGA

What is called EC50 is the concentration needed to bring the measured effect to its halfway point. One may read the Emax as the size of the effect at its maximum, as opposed to the concentration needed. Consider `N#Cc1ccc(C[C@H](N)C(=O)Nc2cc(-c3ccncc3)c[nH]c2=O)cc1`, for which, in [1], the EC50 came to 4.6 µM. Besides, in data set [2], the Emax worked out at 79%.

As a reminder, the inhibition is the change of the read-out against control, counted positive when it falls. The low end stands for little suppression, the high end for strong suppression. On to `O=C(Nc1cccc(-c2ccncc2)c1)[C@H](Cc1ccccc1)NCc1cscn1`, for which the inhibition at 3 µM came to 97% in data set [3] and 95% in data set [5]. The EC50 amounted to 0.067 µM in data set [1] and 0.97 µM in data set [4].

Consider `Nc1cc(-c2cccc(NC(=O)[C@H](Cc3ccccc3)NCc3cscn3)c2)ccn1`, for which the inhibition at 3 µM in data set [3] was 38%; in data set [5], 42%. Moreover, in [1], the EC50 was found to be 0.21 µM.

As for `N[C@@H](Cc1ccc(F)cc1)C(=O)Nc1cc(-c2ccncc2)c[nH]c1=O`, the EC50 in data set [1] was determined as 4.2 µM. Besides, the Emax in data set [2] was 102%.

Consider `O=C(Nc1cccc(-c2ccccc2)c1)[C@H](Cc1ccccc1)NCc1cscn1`, for which the inhibition at 3 µM turned out to be 57% in data set [3] and 46% in [5]. The EC50 in data set [1] turned out to be 0.64 µM.

With `CC(=O)N[C@@H](Cc1ccccc1)C(=O)Nc1cc(-c2ccncc2)c[nH]c1=O`, the EC50 in [1] is over 33 µM.

On to `O=C(Nc1cc(-c2ccncc2)c[nH]c1=O)[C@H](Cc1ccccc1)NCCc1ccccc1`, for which the EC50 in [1] worked out at 0.78 µM. For the same compound, in [2], the Emax was 67%.

Consider `N[C@H](C(=O)Nc1cc(-c2ccncc2)c[nH]c1=O)c1ccccc1`, for which the concentration for a half-maximal effect (EC50) in data set [1] is over 33 µM.

Consider `N[C@@H](Cc1cccc(Cl)c1)C(=O)Nc1cc(-c2ccncc2)c[nH]c1=O`, for which the EC50 in data set [1] was over 33 µM. Moreover, the Emax in data set [2] came out at 50%.

Take `COc1ccc(C[C@H](N)C(=O)Nc2cc(-c3ccncc3)c[nH]c2=O)cc1`: the EC50 in data set [1] is 25 µM. The Emax in data set [2] was 40%.

As to `Cc1cc(-c2cccc(NC(=O)[C@H](Cc3ccccc3)NCc3cscn3)c2)ccn1`, the inhibition at 3 µM in data set [3] is 63%; in [5], 74%. The EC50 in data set [1] was 0.052 µM.

Consider `Cc1ccc(C[C@H](N)C(=O)Nc2cc(-c3ccncc3)c[nH]c2=O)cc1`, for which the 50% effective concentration (EC50) in [1] was found to be 6.6 µM. Further, the Emax in data set [2] worked out at 73%.

`Cn1ccc(-c2cccc(NC(=O)[C@H](Cc3ccccc3)NCc3cscn3)c2)n1`: the inhibition at 3 µM in data set [3] amounted to 30%; in data set [5] it was 12%. Further, in [1], the EC50 worked out at 1.9 µM.

With `O=C(Nc1cc(-c2ccncc2)c[nH]c1=O)[C@H](Cc1ccccc1)NCC1CC1`, the EC50 in [1] stood at 0.76 µM. Besides, in [2], the Emax was determined as 106%.

On to `N[C@@H](Cc1ccc(Cl)cc1)C(=O)Nc1cc(-c2ccncc2)c[nH]c1=O`, for which the EC50 in [1] worked out at 3.8 µM. Besides, in data set [2], the Emax was determined as 105%.

Regarding `O=C(CCc1ccccc1)Nc1cc(-c2ccncc2)c[nH]c1=O`, the EC50 in data set [1] was over 33 µM.

`N[C@@H](Cc1ccccc1Cl)C(=O)Nc1cc(-c2ccncc2)c[nH]c1=O`: the EC50 in data set [1] was over 33 µM. Besides, in [2], the Emax was found to be 42%.

Regarding `Cn1cc(-c2c[nH]c(=O)c(NC(=O)[C@H](Cc3ccccc3)NCc3cscn3)c2)cn1`, the inhibition at 3 µM came out at 24% in data set [3] and 21% in [5]. The EC50 in data set [1] stood at 0.23 µM.

For the compound `NCC(=O)Nc1cc(-c2ccncc2)c[nH]c1=O`, in data set [1], the EC50 was over 33 µM.

Regarding `COc1ccc(NC(=O)[C@H](Cc2ccccc2)NCc2cscn2)cc1-c1ccncc1`, the EC50 in [1] came to 0.24 µM; in data set [4], 0.98 µM.

For `COc1ccc(-c2ccncc2)cc1NC(=O)[C@H](Cc1ccccc1)NCc1cscn1`, the EC50 was determined as 0.089 µM in data set [1] and 1 µM in data set [4].

Consider `O=C(Nc1ccccc1)[C@H](Cc1ccccc1)NCc1cscn1`, for which the values for the inhibition at 3 µM in data set [3] and in data set [5] were 24% and 36%, respectively. In data set [1], the EC50 amounted to 3.3 µM.

On to `O=C(Nc1cc(-c2ccncc2)c[nH]c1=O)[C@H](Cc1ccccc1)NCc1cscn1`, for which the inhibition at 3 µM in [3] was 97%; in [5], 95%. In addition, the EC50 is 0.093 µM in [1], 0.5 µM in [4] and 2.7 µM in data set [8]. For the same compound, the maximum response (Emax) in data set [6] turned out to be 100%; in data set [2], 120%; in data set [7], 88%.

For `N[C@H](Cc1ccccc1)C(=O)Nc1cc(-c2ccncc2)c[nH]c1=O`, in [1], the EC50 was determined as 13 µM. In addition, the Emax in data set [2] was found to be 93%.

Regarding `COc1cc(NC(=O)[C@H](Cc2ccccc2)NCc2cscn2)cc(-c2ccncc2)c1`, the values for the EC50 in data set [1] and in [4] were 0.053 µM and 0.81 µM, respectively.

For `Cn1cc(-c2cccc(NC(=O)[C@H](Cc3ccccc3)NCc3cscn3)c2)cn1`, the values for the inhibition at 3 µM in data set [3] and in [5] were 36% and 42%, respectively. In data set [1], the EC50 is 0.18 µM.

With `O=C(Nc1cc(-c2ccncc2)c[nH]c1=O)[C@H](Cc1ccccc1)NCc1ccccc1`, the half-maximal effective concentration (EC50) in [1] came to 0.83 µM. The Emax in data set [2] was 97%.

With `O=C(Nc1cc(-c2ccn[nH]2)c[nH]c1=O)[C@H](Cc1ccccc1)NCc1cscn1`, the inhibition at 3 µM came to 18% in data set [3] and 29% in data set [5]. Further, in data set [1], the EC50 came out at 0.2 µM.

Turning to `N[C@@H](Cc1ccccc1)C(=O)Nc1cc(-c2ccncc2)c[nH]c1=O`, the EC50 is 4.8 µM in data set [1] and 1.4 µM in data set [9]. Besides, the Emax in [2] worked out at 115%.

On to `O=C(Nc1cccc(-c2cc[nH]n2)c1)[C@H](Cc1ccccc1)NCc1cscn1`, for which the figures for the inhibition at 3 µM in data set [3] and in data set [5] were 59% and 36%, respectively. Also, the EC50 in [1] was 0.067 µM.

As to `N[C@@H](CC1CCCCC1)C(=O)Nc1cc(-c2ccncc2)c[nH]c1=O`, in [1], the EC50 was over 33 µM. The Emax in data set [2] was 30%.

Regarding `O=C(Nc1nccc(-c2ccncc2)n1)[C@H](Cc1ccccc1)NCc1cscn1`, the values for the concentration giving a half-maximal response (EC50) in [1] and in [4] were 0.36 µM and 0.29 µM, respectively.

Regarding `O=C(Nc1cccc(-c2cn[nH]c2)c1)[C@H](Cc1ccccc1)NCc1cscn1`, the inhibition at 3 µM in data set [3] was 82%; in data set [5], 90%. In data set [1], the EC50 was determined as 0.18 µM.

(Values after ChEMBL document CHEMBL2069182, “Discovery and optimization of a novel series of GPR142 agonists for the treatment of type 2 diabetes mellitus” (Bioorg Med Chem Lett, 2012).)
